In ChEMBL document CHEMBL1122835, “Synthesis and pharmacology of the potent angiotensin-converting enzyme inhibitor N-[1(S)-(ethoxycarbonyl)-3-phenylpropyl]-(S)-alanyl-(S)-pyroglutamic acid” (J Med Chem, 1985):

Legend:
[1] = molecular target: T1, Angiotensin-converting enzyme (Rattus norvegicus) (UniProt P47820); assay: Inhibitory activity was determined against Angiotensin I converting enzyme; type: functional
T1 sequence (whole entry): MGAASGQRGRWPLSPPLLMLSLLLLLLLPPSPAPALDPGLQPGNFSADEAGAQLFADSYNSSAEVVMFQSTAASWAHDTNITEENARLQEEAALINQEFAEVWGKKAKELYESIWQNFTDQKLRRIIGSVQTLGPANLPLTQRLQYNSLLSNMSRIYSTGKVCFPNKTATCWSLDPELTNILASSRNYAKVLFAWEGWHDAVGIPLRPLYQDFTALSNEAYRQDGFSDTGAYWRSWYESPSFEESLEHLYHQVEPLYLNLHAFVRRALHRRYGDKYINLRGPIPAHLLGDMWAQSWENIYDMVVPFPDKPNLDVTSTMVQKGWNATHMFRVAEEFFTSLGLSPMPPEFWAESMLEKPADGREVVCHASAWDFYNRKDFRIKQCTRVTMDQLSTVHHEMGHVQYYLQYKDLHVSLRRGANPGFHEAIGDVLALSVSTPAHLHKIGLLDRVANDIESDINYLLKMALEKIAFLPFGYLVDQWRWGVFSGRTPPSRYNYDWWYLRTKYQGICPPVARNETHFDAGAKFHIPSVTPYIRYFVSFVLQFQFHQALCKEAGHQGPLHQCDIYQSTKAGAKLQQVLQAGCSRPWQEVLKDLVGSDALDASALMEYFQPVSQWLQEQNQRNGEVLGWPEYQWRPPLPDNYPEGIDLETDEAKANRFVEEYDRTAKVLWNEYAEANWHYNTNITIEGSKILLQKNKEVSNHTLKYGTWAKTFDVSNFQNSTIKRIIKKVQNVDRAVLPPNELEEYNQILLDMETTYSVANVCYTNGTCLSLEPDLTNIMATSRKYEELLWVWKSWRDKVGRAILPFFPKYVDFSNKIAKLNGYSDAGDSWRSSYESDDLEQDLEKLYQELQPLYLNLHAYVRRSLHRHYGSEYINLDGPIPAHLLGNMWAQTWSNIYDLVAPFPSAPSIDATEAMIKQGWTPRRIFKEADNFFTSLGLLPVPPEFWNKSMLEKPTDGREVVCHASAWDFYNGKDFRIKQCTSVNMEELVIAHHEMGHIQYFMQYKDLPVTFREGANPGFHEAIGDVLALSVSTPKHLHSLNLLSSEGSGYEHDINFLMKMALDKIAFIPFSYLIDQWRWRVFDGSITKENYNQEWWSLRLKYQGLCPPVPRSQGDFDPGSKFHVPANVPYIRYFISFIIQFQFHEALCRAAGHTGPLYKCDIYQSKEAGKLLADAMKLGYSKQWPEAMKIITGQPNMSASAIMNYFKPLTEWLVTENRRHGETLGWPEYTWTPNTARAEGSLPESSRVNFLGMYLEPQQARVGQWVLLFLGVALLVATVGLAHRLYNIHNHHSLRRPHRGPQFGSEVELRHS

Rattus norvegicus [2] = assay: Effect on vasopressor response caused by angiotensin I (AI) in anesthetized normotensive rat, administered intravenously at dose 0.27 mg/kg; type: functional; conditions: route intravenous
How it was run: (§1)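 Male Charles River CD rats, 380–500 g, anesthetized with pentobarbital Na 15 mg/kg plus barbital 220 mg/kg ip, held at 37 °C. Femoral artery pressure recorded. AI 0.3 μg/kg and AII 0.1 μg/kg given iv as challenges. Cumulative iv drug in saline, 0.01–0.81 mg/kg, each dose followed by AI/AII challenges at 5-min intervals. ED50 = 50% change from control response, by linear regression.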

Rattus norvegicus [3] = assay: Decrease in systolic blood pressure of Spontaneous Hypertensive Rats (SHR) pretreated with hydrochlorothiazide upon oral administration at 3 mm/kg; type: functional, Artery
How it was run: (§2)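 Male SHR, 13 weeks old, given HCTZ 25 mg/kg po in 0.25% methylcellulose daily for 3 days. Drug given orally in water (5 mL/kg) 1 h after the third dose. Tail-cuff systolic pressure and pulse-count heart rate taken 1.5 h later after 20 min warming at 38 °C. ANOVA with Duncan's test; ED30 by linear regression.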

Rattus norvegicus [4] = organism: Rattus norvegicus; assay: Effective dose was determined to increase the vasoResponse in rat; type: functional
How it was run: (§3)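 Anesthetized (pentobarbital/barbital ip) male Charles River CD rats, 380–500 g, kept at 37 °C. Femoral artery blood pressure recorded. Control depressor response to bradykinin 1 μg/kg iv, then cumulative iv drug in 0.9% saline (1 mL/kg), 0.0033–0.27 mg/kg. Bk challenge 5 min after each dose. ED50 = dose giving a 50% change from control, by linear regression; N = 8.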

Rattus norvegicus [5] = assay: Activity against the bradykinin Response in anesthetized normotensive rat, administered intravenously at dose 0.0033 mg/kg; type: functional; conditions: route intravenous; how it was run: as §3
Rattus norvegicus [6] = assay: Change in heart rate was determined at a dose 10 mg/kg; type: functional; how it was run: as §2
Rattus norvegicus [7] = assay: Percent change was determined in bradykinin depressor response in anesthetized normotensive rat, administered intravenously at dose 0.0033 mg/kg; type: functional; conditions: route intravenous; how it was run: as §3
Rattus norvegicus [8] = assay: Percent decrease in angiotensin I pressor response was measured in rat, administered intravenously at dose 0.27 mg/kg; type: functional; conditions: route intravenous
How it was run: (§4)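 Anesthetized (pentobarbital Na 15 mg/kg + barbital 220 mg/kg ip), tracheotomized male Charles River CD rats, 380–500 g, femoral cannulas, heated board at 37 °C. Control pressor responses to angiotensin I 0.3 μg/kg then angiotensin II 0.1 μg/kg iv; drug iv in 0.9% saline (free base), AI and AII repeated at 5-min intervals, cumulative 0.01–0.81 mg/kg. Peak arterial pressure rise versus control.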

Rattus norvegicus [9] = assay: Percent change was determined in bradykinin depressor response n anesthetized normotensive rat, administered intravenously at dose 0.090 mg/kg; type: functional; conditions: dose 0.09 mg/kg; route intravenous
How it was run: (§5)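 Male Charles River CD rats (380–500 g), pentobarbital Na 15 mg/kg plus barbital 220 mg/kg ip, tracheotomized, femoral artery/vein cannulated, kept at 37 °C. Control bradykinin 1 μg/kg iv depressor response, separate from angiotensin tests; drug iv in 0.9% saline (1 mL/kg, free base) 10 min later, Bk 5 min after each cumulative dose (0.0033–0.27 mg/kg). Maximum fall in arterial pressure versus control response; N = 8.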

Rattus norvegicus [10] = assay: Hypotensive activity was determined in low-sodium treated rat, dose 3 mg/kg administered orally at 5 hr; type: functional; conditions: route oral
How it was run: (§6)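 Male CD rats, 11 weeks old, kept on a sodium-deficient diet for 3 weeks and fasted overnight, were dosed orally with aqueous solutions (5 mL/kg), water as control. Systolic pressure measured by tail cuff at the stated post-dose time. ANOVA with Duncan's test.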

Rattus norvegicus [11] = assay: Effect on vasopressor response caused by angiotensin I (AI) in anesthetized normotensive rat, administered intravenously at dose 0.030 mg/kg; type: functional; conditions: dose 0.03 mg/kg; route intravenous; how it was run: as §1
Rattus norvegicus [12] = assay: Percent decrease in angiotensin I pressor response was measured in rat, administered intravenously at dose 0.010 mg/kg; type: functional; conditions: dose 0.01 mg/kg; route intravenous; how it was run: as §4
Rattus norvegicus [13] = assay: Change in heart rate was determined at a dose 30 mg/kg; type: functional; how it was run: as §2
Rattus norvegicus [14] = assay: Percent decrease in angiotensin I pressor response was measured in rat, administered intravenously at dose 0.090 mg/kg; type: functional; conditions: dose 0.09 mg/kg; route intravenous; how it was run: as §4
Rattus norvegicus [15] = assay: Effect on vasopressor response caused by angiotensin I (AI) in anesthetized normotensive rat, administered intravenously at dose 0.090 mg/kg; type: functional; conditions: dose 0.09 mg/kg; route intravenous; how it was run: as §1
Rattus norvegicus [16] = assay: Hypotensive activity was determined in low-sodium treated rat, dose 30 mg/kg administered orally at 5 hr; type: functional; conditions: route oral; how it was run: as §6
Rattus norvegicus [17] = assay: Activity against the bradykinin Response in anesthetized normotensive rat, administered intravenously at dose 0.030 mg/kg; type: functional; conditions: dose 0.03 mg/kg; route intravenous; how it was run: as §3
Rattus norvegicus [18] = assay: Percent change was determined in bradykinin depressor response in anesthetized normotensive rat, administered intravenously at dose 0.010 mg/kg; type: functional; conditions: dose 0.01 mg/kg; route intravenous; how it was run: as §5
Rattus norvegicus [19] = assay: Decrease in systolic blood pressure of Spontaneous Hypertensive Rats (SHR) pretreated with hydrochlorothiazide upon oral administration at 30 mm/kg; type: functional, Artery; how it was run: as §2
Rattus norvegicus [20] = organism: Rattus norvegicus; assay: Dose required to reduce systolic blood pressure by 30 mmHg; type: functional; conditions: Artery; how it was run: as §2
Rattus norvegicus [21] = assay: Hypotensive activity was determined in low-sodium treated rat, dose 10 mg/kg administered orally at 5 hr; type: functional; conditions: route oral; how it was run: as §6
Rattus norvegicus [22] = assay: Activity against the bradykinin Response in anesthetized normotensive rat, administered intravenously at dose 0.090 mg/kg; type: functional; conditions: dose 0.09 mg/kg; route intravenous; how it was run: as §3
Rattus norvegicus [23] = assay: Hypotensive activity was determined in low-sodium treated rat, dose 30 mg/kg administered orally at 2 hr; type: functional; conditions: route oral; how it was run: as §6
Rattus norvegicus [24] = assay: Effective dose to produce AcE inhibition in rat, administered intravenously; type: functional; conditions: iv; how it was run: as §1
[25] = Half life was determined; type: ADME; conditions: rat
How it was run: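 Rats anesthetized with pentobarbital/barbital received a single iv dose, 0.2 or 0.08 mg/kg. AI 0.3 μg/kg iv given at 5 min, then every 10 min for 210 min. Half-life = time for the AI pressor response to fall to 50% of its peak inhibition.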

Rattus norvegicus [26] = assay: Activity against the bradykinin Response in anesthetized normotensive rat, administered intravenously at dose 0.010 mg/kg; type: functional; conditions: dose 0.01 mg/kg; route intravenous; how it was run: as §3
Rattus norvegicus [27] = assay: Percent change was determined in bradykinin depressor response in anesthetized normotensive rat, administered intravenously at dose 0.030 mg/kg; type: functional; conditions: dose 0.03 mg/kg; route intravenous; how it was run: as §5
Rattus norvegicus [28] = assay: Change in heart rate was determined at a dose 3 mg/kg; type: functional; how it was run: as §2
Rattus norvegicus [29] = assay: Hypotensive activity was determined in low-sodium treated rat, dose 3 mg/kg administered orally at 2 hr; type: functional; conditions: route oral; how it was run: as §6
Rattus norvegicus [30] = assay: Hypotensive activity was determined in low-sodium treated rat, dose 10 mg/kg administered orally at 2 hr; type: functional; conditions: route oral; how it was run: as §6
Rattus norvegicus [31] = assay: Percent decrease in angiotensin I pressor response was measured in rat, administered intravenously at dose 0.030 mg/kg; type: functional; conditions: dose 0.03 mg/kg; route intravenous; how it was run: as §4
Rattus norvegicus [32] = assay: Effect on vasopressor response caused by angiotensin I (AI) in anesthetized normotensive rat, administered intravenously at dose 0.81 mg/kg; type: functional; conditions: route intravenous; how it was run: as §1
Rattus norvegicus [33] = assay: Percent decrease in angiotensin I pressor response was measured in rat, administered intravenously at dose 0.81 mg/kg; type: functional; conditions: route intravenous; how it was run: as §4
Rattus norvegicus [34] = assay: Decrease in systolic blood pressure of Spontaneous Hypertensive Rats (SHR) pretreated with hydrochlorothiazide upon oral administration at 10 mm/kg; type: functional, Artery; how it was run: as §2
Rattus norvegicus [35] = assay: Effect on vasopressor response caused by angiotensin I (AI) in anesthetized normotensive rat, administered intravenously at dose 0.010 mg/kg; type: functional; conditions: dose 0.01 mg/kg; route intravenous; how it was run: as §1

## CCOC(=O)[C@H](CCc1ccccc1)N[C@H](C)C(=O)N1C(=O)CC[C@H]1C(=O)O
[1]
  ED50: 4 mg/kg

## CCOC(=O)[C@H](CCc1ccccc1)N[C@@H](C)C(=O)N1CCC[C@H]1C(=O)O [ENALAPRIL]
Rattus norvegicus [2]
  Response: 8 mmHg
Rattus norvegicus [3]
  Blood pressure: 199 mmHg
Rattus norvegicus [4]
  ED50: 0.0097 mg/kg
Rattus norvegicus [5]
  Response: -27 mmHg
Rattus norvegicus [6]
  Heart rate: 380 beats min-1
Rattus norvegicus [7]
  Change: -7%
Rattus norvegicus [8]
  Decrease: 81%
Rattus norvegicus [9]
  Change: 107%
Rattus norvegicus [10]
  Activity: 128 mmHg
Rattus norvegicus [11]
  Response: 27 mmHg
Rattus norvegicus [12]
  Decrease: 14%
Rattus norvegicus [13]
  Heart rate: 386 beats min-1
Rattus norvegicus [14]
  Decrease: 60%
Rattus norvegicus [15]
  Response: 17 mmHg
Rattus norvegicus [16]
  Activity: 128 mmHg
Rattus norvegicus [17]
  Response: -61 mmHg
Rattus norvegicus [18]
  Change: 55%
Rattus norvegicus [19]
  Blood pressure: 163 mmHg
Rattus norvegicus [20]
  ED30: 1.5 mg/kg
Rattus norvegicus [21]
  Activity: 123 mmHg
Rattus norvegicus [22]
  Response: -60 mmHg
Rattus norvegicus [23]
  Activity: 134 mmHg
Rattus norvegicus [24]
  ED50: 0.066 mg/kg
[25]
  half-life: 2.5 h
Rattus norvegicus [26]
  Response: -45 mmHg
Rattus norvegicus [27]
  Change: 110%
Rattus norvegicus [28]
  Heart rate: 378 beats min-1
Rattus norvegicus [29]
  Activity: 148 mmHg
Rattus norvegicus [30]
  Activity: 138 mmHg
Rattus norvegicus [31]
  Decrease: 37%
Rattus norvegicus [32]
  Response: 7 mmHg
Rattus norvegicus [33]
  Decrease: 84%
Rattus norvegicus [34]
  Blood pressure: 169 mmHg
Rattus norvegicus [35]
  Response: 37 mmHg
